Assay results pooled from the literature.
Lines come from different studies, so protocols differ.
Target: Serine/threonine-protein kinase 17A (STK17A, Homo sapiens, UniProt Q9UEE5)
Effect on: enzyme activity
Sequence (Q9UEE5 1-414, as in one of the studies): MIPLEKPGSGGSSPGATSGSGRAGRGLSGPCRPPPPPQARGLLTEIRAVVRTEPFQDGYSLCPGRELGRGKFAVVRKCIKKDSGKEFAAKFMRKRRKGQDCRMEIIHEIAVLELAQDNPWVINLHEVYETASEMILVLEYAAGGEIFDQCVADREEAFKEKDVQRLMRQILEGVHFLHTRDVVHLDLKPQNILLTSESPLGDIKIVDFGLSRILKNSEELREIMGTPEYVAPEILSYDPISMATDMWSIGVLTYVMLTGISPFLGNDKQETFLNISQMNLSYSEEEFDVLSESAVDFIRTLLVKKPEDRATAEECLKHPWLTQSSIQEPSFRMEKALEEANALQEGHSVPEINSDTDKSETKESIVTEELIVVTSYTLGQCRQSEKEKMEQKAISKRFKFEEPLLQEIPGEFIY

SMILES | mode | method | tested at | remaining activity
CCCOc1ccc(OC)c(F)c1C(=O)c1ccc(C(=O)N[C@@H]2CNC[C@H]2NC(=O)c2ccc3[nH]ncc3c2)cc1 | inhibitor |  | 10 µM | 7%
CC(C)(O)[C@H]1CC[C@H](Nc2ccc3ncc(-c4cccc(C(F)(F)F)c4)n3n2)CC1 | inhibitor |  | 1 µM | 106%
COc1cc(Cl)c(C(=O)N[C@@H](CN[C@H]2CC[C@@H](N)CC2)Cc2ccc(C#N)cc2)cc1-c1ccc(CN[C@H](C)c2ccc(C)cc2)o1 | inhibitor |  | 1 µM | 70%
CCN(CC)c1ccc(C2=NNC(=O)CC2C)cc1[N+](=O)[O-] (centres unmarked) | inhibitor |  | 10 µM | 100%
Cc1ccc(C(=O)Nc2ccc(CN3CCN(C)CC3)c(C(F)(F)F)c2)cc1C#Cc1cnc2cccnn12 |  |  | 23.5 nM | 100%
O=C(Nc1cnn(-c2csc(C(=O)NC3COC3)c2)c1)Nc1ccccc1Cl | inhibitor |  | 5 µM | 98.4%
Cc1nn(CC(F)(F)F)cc1Nc1ncc(C2CC2)c(NCc2ccc(S(N)(=O)=O)cc2)n1 | inhibitor | radiometric | 1 µM | 105%
Cc1cnc(NC2CCOCC2)nc1-n1cnc(C(=O)NC(CN)c2cc(F)cc(Cl)c2)c1 (centres unmarked) | inhibitor | radiometric | 1 µM | 100%
Cc1nn(CC(F)(F)F)cc1Nc1ncc(Br)c(NCCc2cnc[nH]2)n1 | inhibitor | radiometric | 1 µM | 63%
O=c1cc(-c2cccc3c2Sc2ccccc2S3)oc(N2CCOCC2)c1 | inhibitor |  | 0.5 µM | 98.2%
Cc1nn(CC(F)(F)F)cc1Nc1ncc(Br)c(NCc2ccc(S(N)(=O)=O)cc2)n1 | inhibitor | radiometric | 1 µM | 93%
CC(C)(C)c1nc2c(s1)c1nc(N)ncc1c1ccc(NS(=O)(=O)c3c(F)cccc3F)c(F)c12 | inhibitor | radiometric | 1 µM | 80%
O=C(Nc1cnn(-c2csc(C(=O)NC3COC3)c2)c1)Nc1c(F)cccc1Cl | inhibitor |  | 5 µM | 89.4%
NS(=O)(=O)c1ccc(CNc2nc(Nc3cccc(CN4CCOCC4)c3)ncc2C2CC2)cc1 | inhibitor | radiometric | 1 µM | 108%
